EC50 data for 9 compounds are collected here from PubChem BioAssay AID588751 (Vanderbilt Specialized Chemistry Center, 2011).

pEC50: −log10 of the molar value.

Chain of Muscarinic acetylcholine receptor M4 (Rattus norvegicus) (P08485 whole entry, looked up): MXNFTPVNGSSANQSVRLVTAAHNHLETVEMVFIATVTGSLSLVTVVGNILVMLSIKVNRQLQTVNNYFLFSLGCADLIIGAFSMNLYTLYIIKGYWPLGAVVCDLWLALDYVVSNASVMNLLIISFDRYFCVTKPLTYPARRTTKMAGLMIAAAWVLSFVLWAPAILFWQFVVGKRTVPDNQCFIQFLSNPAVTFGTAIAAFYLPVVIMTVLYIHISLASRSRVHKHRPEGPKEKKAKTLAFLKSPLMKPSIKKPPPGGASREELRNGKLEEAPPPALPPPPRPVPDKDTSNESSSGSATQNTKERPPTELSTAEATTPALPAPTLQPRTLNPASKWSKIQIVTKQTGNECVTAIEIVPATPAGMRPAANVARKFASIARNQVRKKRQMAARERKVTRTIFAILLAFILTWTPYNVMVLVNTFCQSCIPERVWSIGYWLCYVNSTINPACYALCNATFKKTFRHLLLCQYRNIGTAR

The assay addresses Muscarinic acetylcholine receptor M4 (Rattus norvegicus) (UniProt P08485). As to the kind of experiment: ACh potentiation at rat M4, late-stage follow-up, counter-screen for M4 PAM project, CHO Gqi5 cells, calcium (AID 588751). The note with it: calcium fluorescence, ACh EC20. Summed up:
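times = 144 s compound, 86 s between ACh additions, 37 °C | test system = CHO cells stably co-expressing rat M4 receptor and chimeric Gqi5 | reagent = acetylcholine at EC20, then acetylcholine at EC80 | doses = dose series in 0.3% DMSO final | signal = Fluo-4 calcium fluorescence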
With `Cc1nc2sc(C(=O)NCc3ccncn3)c(N)c2c(C)c1Cl`, the pEC50 was 6.28.

As to `Cc1nc2sc(C(=O)NCc3ccc4c(c3)OCO4)c(N)c2c(C)c1Cl`, the negative-log EC50 (pEC50) was 7.21.

`Cc1nc2sc(C(=O)NCc3ccncc3)c(N)c2c(C)c1Cl`: the pEC50 was 6.76.

As for `Cc1nc2sc(C(=O)NCc3cccnc3)c(N)c2c(C)c1Cl`, the negative-log EC50 (pEC50) is 6.57.

Turning to `Cc1nc2sc(C(=O)NCc3ccccc3)c(N)c2c(C)c1Cl`, the negative logarithm of the EC50 (pEC50) was 6.90.

Regarding `Cc1nc2sc(C(=O)NCc3cccc(F)c3F)c(N)c2c(C)c1Cl`, the negative logarithm of the EC50 (pEC50) is 6.94.

For the compound `Cc1nc2sc(C(=O)NCCc3ccncc3)c(N)c2c(C)c1Cl`, the negative-log EC50 (pEC50) is 6.64.

Turning to `Cc1nc2sc(C(=O)NC3CC3)c(N)c2c(C)c1Cl`, the negative-log EC50 (pEC50) is 6.82.

In the case of `Cc1nc2sc(C(=O)NCc3nccs3)c(N)c2c(C)c1Cl`, the pEC50 was 6.73.
